Data set [1] has as its system Phospho-b-Catenin (S675). It is filed as in vivo. As to conditions: A549 xenograft tumors, 2 h after final dose on day 20. A digest of the protocol:
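Xenograft tumors were harvested 2 h after the last dose, flash frozen and lysed in buffer with protease and phosphatase inhibitors. Protein was measured by BCA. Lysates from individual mice in each group were pooled so each tumor contributed equal total protein. Western blots were imaged on an infrared imager. Pools were run once, with no statistical testing.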

For data set [2] the following is noted: Phase I, solid tumors; ref Dean et al., 2016; cited from earlier work.
Data set [3] concerns palmitoyl-α-tubulin. The data set is described as follows: Tubulin palmitoylation in NSCLC cell lines. It is filed as cell-based. To be noted: A549 cells, 20 μM for 18 h.
Data set [4] deals with palmitoyl-β-tubulin. The data set is described as follows: Tubulin palmitoylation in NSCLC cell lines. It is filed as cell-based. As to conditions: A549 cells, 20 μM for 18 h.
Data set [5] concerns MRC-5 lung fibroblasts. The data set is classed as cell-based. As to conditions: MRC-5 fibroblasts.
In data set [6] the test system is β-tubulin mRNA in 22Rv1 prostate tumor cells. In words: β-tubulin mRNA expression by RNA sequencing. The data set is classed as cell-based. To be noted: 22Rv1 cells, 48 h, 1 μM TVB-3166.
Data set [7] deals with CALU6 non-small-cell lung tumor cells. The data set is described as follows: Soft agar colony formation. The data set is classed as cell-based. Summed up: (§1)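 Cells were plated in 0.35% agarose in IMDM with 10% FBS, 1% non-essential amino acids and 1% L-glutamine, containing a dose–response matrix of FASN inhibitor and paclitaxel. This layer sat over a 0.6% bacto-agar base in the same medium. A compound-containing liquid feeder layer was changed weekly. After 3–4 weeks, colonies were stained with 0.005% crystal violet and wells imaged.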

Data set [8] relates to xenograft tumor models. The data set is described as follows: Xenograft tumor models, summary statements across models. As to conditions: three NSCLC studies (CALU6, A549, CTG-0165_P + 6). The data set is classed as in vivo, mice. Summed up: (§2)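 Mice with NSCLC cell-line (CALU-6, A549) or patient-derived tumors were randomized by tumor size and dosed once mean tumor size reached 150–200 mm3; ≥10 mice/group. FASN inhibitor 60 mg/kg by oral gavage once daily; paclitaxel 10 mg/kg iv every 4 days or docetaxel 8 or 6 mg/kg iv every 7 days. In combinations, FASN inhibitor was given 2 h before taxane. TGI is % tumor growth from treatment start, drug vs vehicle groups.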

Data set [9] relates to 22Rv1 prostate tumor cells. The data set is described as follows: Soft agar colony formation. It is filed as cell-based. Summed up: as §1
Data set [10] deals with CALU6 NSCLC adenocarcinoma cell line xenograft. The data set is described as follows: CALU6 NSCLC xenograft tumor growth. As to conditions: CALU-6; TVB-3166 60 mg/kg oral once daily; paclitaxel 10 mg/kg iv every 4 days. The data set is classed as in vivo, mice. Summed up: as §2

The structures appear in SMILES notation.

On to `CC(=O)O[C@@]12CO[C@@H]1C[C@H](O)[C@@]1(C)C(=O)[C@H](O)C3=C(C)[C@@H](OC(=O)[C@H](O)[C@@H](NC(=O)OC(C)(C)C)c4ccccc4)C[C@@](O)([C@@H](OC(=O)c4ccccc4)[C@H]21)C3(C)C` [Docetaxel], for which, in data set [1], the “inhibition of β-catenin S675 phosphorylation” value is 25%.

`Cc1nnc(-c2cc(C(=O)N3CCC(c4ccc(C#N)cc4)CC3)c(C)cc2C2CCC2)[nH]1` [TVB-2640]: in data set [2], the “oral bioavailability and pharmacokinetics” value was “excellent”.

Turning to `CCCCCCCCCCCCCCC(Br)C(=O)O` (stereo not drawn) [2-Bromo-Palmitate, 2-bromopalmitate], the “decrease of palmitoyl-α-tubulin level” value in data set [3] is on record as 27%. For the same compound, the “decrease of palmitoyl-β-tubulin level” value in data set [4] was found to be 79%.

With `CC(=O)O[C@H]1C(=O)[C@@]2(C)[C@H]([C@H](OC(=O)c3ccccc3)[C@]3(O)C[C@H](OC(=O)[C@H](O)[C@@H](NC(=O)c4ccccc4)c4ccccc4)C(C)=C1C3(C)C)[C@]1(OC(C)=O)CO[C@@H]1C[C@@H]2O` [Paclitaxel], the “effect on microtubule organization in non-tumor cells” value in [5] is reported as “very little effect”. Besides, the “β-tubulin mRNA expression compared to DMSO” value in data set [6] was “no effect”. The “soft agar colony growth” value in data set [7] (3 nM paclitaxel) is reported as “strong inhibition of colony growth”; in [7] (paclitaxel 0.3 or 1.0 nM), “did not affect colony size or number”; in [9] (3 nM paclitaxel), “strong inhibition of colony growth”; in data set [9] (paclitaxel 0.3 or 1.0 nM) it was “did not affect colony size or number”. In addition, in [8], the “tumor growth inhibition, single agent” value is listed as 48–63%. Further, in [10], the TGI vs. vehicle came out at 63%.
